Peptide text beside a SMILES is read from it.

The values that follow come from ChEMBL document CHEMBL1124614, “A carboxy-terminus truncated analogue of angiotensin II, [Sar1]angiotensin II-(1-7)-amide, provides an entry to a new class of angiotensin II antagonists” (J Med Chem, 1989).

Data set [1] deals with Rattus norvegicus. Briefly: Variation in mean arterial pressure, produced by angiotensin II upon administration at 30 ug/kg/min in rats. In kind it is functional, Artery. In a few lines:
(§1)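 Rats were anesthetized and ganglion-blocked. Antagonist was given by iv infusion in µg/kg per min. The pressor response to angiotensin II (30 ng/kg iv) was measured before infusion, during infusion, and 5, 10, 20, 40 and 60 min after it. Responses are given as % of the pre-infusion control, as mean ± SEM, with n = 4–6 rats.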

The test system of data set [2] is Rattus norvegicus. The data set is described as follows: Variation in mean arterial pressure produced by angiotensin II, 40 min after administration (dose 30 ug/kg/min) in rats; 96/4. In kind it is functional, Artery. The method in brief: as §1
The subject of data set [3] is Rattus norvegicus. Briefly: Variation in mean arterial pressure produced by angiotensin II, 10 min after administration (dose 30 ug/kg/min) in rats; 63/3. In kind it is functional, Artery. In a few lines: as §1
For data set [4], the system named is Rattus norvegicus. The data set is described as follows: Variation in mean arterial pressure produced by angiotensin II, 5 min after administration (dose 30 ug/kg/min) in rats; 35/1. In kind it is functional, Artery. In a few lines: as §1
For data set [5], the system named is Rattus norvegicus. The data set is described as follows: Variation in mean arterial pressure produced by angiotensin II, 60 min after administration (dose 30 ug/kg/min) in rats; 97/3. In kind it is functional, Artery. The method in brief: as §1
Data set [6] relates to Rattus norvegicus. The data set is described as follows: Variation in mean arterial pressure produced by angiotensin II, 20 min after administration (dose 30 ug/kg/min) in rats; 87/4. In kind it is functional, Artery. The method in brief: as §1
Data set [7] can be described thus: Rate constant was determined for the compound. The format is ADME.
For data set [8], the system named is Rattus norvegicus. Briefly: Variation in mean arterial pressure produced by angiotensin II, 10 min after administration (dose 10 ug/kg/min) in rats; 50/5. In kind it is functional, Artery. The method in brief: as §1
Data set [9] deals with Rattus norvegicus. The data set is described as follows: Variation in mean arterial pressure, produced by angiotensin II upon administration at 10 ug/kg/min in rats. The format is functional, Artery. In a few lines: as §1
Data set [10] relates to Rattus norvegicus. Briefly: Variation in mean arterial pressure produced by angiotensin II, 20 min after administration (dose 10 ug/kg/min) in rats; 78/5. The format is functional, Artery. The method in brief: as §1
In data set [11] the test system is Rattus norvegicus. Briefly: Variation in mean arterial pressure produced by angiotensin II, 5 min after administration (dose 10 ug/kg/min) in rats; 29/5. In kind it is functional, Artery. The method in brief: as §1
Data set [12] concerns Rattus norvegicus. Briefly: Variation in mean arterial pressure produced by angiotensin II, 40 min after administration (dose 10 ug/kg/min) in rats; 96/4. The format is functional, Artery. In a few lines:
as §1

In data set [13] the test system is Rattus norvegicus. The data set is described as follows: Variation in mean arterial pressure produced by angiotensin II, 60 min after administration (dose 10 ug/kg/min) in rats; 94/6. In kind it is functional, Artery. In a few lines:
as §1

The species entered for data set [14] is Rattus norvegicus. Briefly: Concentration at which compound antagonizes increase in arterial pressure produced by angiotensin II. To be noted: Artery.
In data set [15] the test system is Rattus norvegicus. The data set is described as follows: Variation in mean arterial pressure produced by angiotensin II, 60 min after administration (dose: 60 ug/kg/min) in rats; 91/5. The format is functional, Artery. In a few lines: as §1
Data set [16] deals with Rattus norvegicus. The data set is described as follows: Variation in mean arterial pressure, produced by angiotensin II upon administration at 60 ug/kg/min in rats; 6/3. In kind it is functional, Artery. The method in brief: as §1
The species named for another data set is Oryctolagus cuniculus. Briefly: Tested for antagonist activity in rabbit aortic rings, pA2 values were determined from Schild plots. In kind it is functional. To be noted: Aorta, read-out: pA2 (converted). The method in brief:
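Isolated rabbit aortic rings were used and contraction was recorded. Agonist activity was tested up to 10⁻⁵ M. For antagonism, angiotensin II concentration-response curves were run with and without three antagonist concentrations. pD2 was taken from the curves and pA2 from Schild plots fitted by least squares.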

Data set [17] relates to Rattus norvegicus. Briefly: Variation in mean arterial pressure produced by angiotensin II, 10 min after administration (dose: 60 ug/kg/min) in rats; 61/5. In kind it is functional, Artery. In a few lines:
as §1

Data set [18] relates to Rattus norvegicus. Briefly: Variation in mean arterial pressure produced by angiotensin II, 5 min after administration (dose: 60 ug/kg/min) in rats; 50/5. The format is functional, Artery. In a few lines:
as §1

The subject of data set [19] is Rattus norvegicus. The data set is described as follows: Variation in mean arterial pressure produced by angiotensin II, 20 min after administration (dose: 60 ug/kg/min) in rats; 78/5. The format is functional, Artery. In a few lines:
as §1

Data set [20] deals with Rattus norvegicus. The data set is described as follows: Variation in mean arterial pressure produced by angiotensin II, 40 min after administration (dose: 60 ug/kg/min) in rats; 91/4. In kind it is functional, Artery. In a few lines:
as §1

For the next data set, the species on record is Canis familiaris. Briefly: Antagonistic effect on aldosterone secretion by zona glomerulosa cells from canine adrenal glands. To be noted: Canis lupus familiaris; Adrenal gland. The format is functional.

Take `CC[C@H](C)[C@H](NC(=O)[C@H](Cc1ccc(OC)cc1)NC(=O)[C@@H](NC(=O)[C@H](CCCN=C(N)N)NC(=O)CNC)C(C)C)C(=O)N[C@@H](Cc1c[nH]cn1)C(=O)N1CCC[C@H]1C(=O)N[C@@H](Cc1ccccc1)C(=O)O`: the Control is 0% with Rattus norvegicus [1]; 96% with Rattus norvegicus [2]; 63% with Rattus norvegicus [3]; 35% in the data set on Rattus norvegicus [4]; 97% in the data set with Rattus norvegicus [5]; 87% in the data set with Rattus norvegicus [6].

Take `CC[C@H](C)[C@H](NC(=O)[C@H](Cc1ccc(O)cc1)NC(=O)[C@@H](NC(=O)[C@H](CCCNC(=N)N)NC(=O)[C@@H](N)CC(=O)O)C(C)C)C(=O)N[C@@H](Cc1cnc[nH]1)C(=O)N1CCC[C@H]1C(=O)N[C@@H](Cc1ccccc1)C(=O)O` [ANGIOTENSIN II]: the pD2 in [7] was 8.98.

Take `CNCC(=O)N[C@@H](CCCNC(=N)N)C(=O)N[C@H](C(=O)N[C@@H](Cc1ccc(O)cc1)C(=O)N[C@H](C(=O)N[C@@H](Cc1cnc[nH]1)C(=O)N1CCC[C@H]1C(=O)N[C@@H](C)C(=O)O)C(C)C)C(C)C` [SARALASIN]: the Control in the data set on Rattus norvegicus [8] came out at 50%; in the data set with Rattus norvegicus [9], 0%; in the data set on Rattus norvegicus [10] it was 78%; in the data set on Rattus norvegicus [11], 29%; with Rattus norvegicus [12], 96%; with Rattus norvegicus [13] it was 94%.

For `CC[C@H](C)[C@H](NC(=O)[C@H](Cc1ccc(O)cc1)NC(=O)[C@@H](NC(=O)[C@H](CCCN=C(N)N)NC(=O)CNC)C(C)C)C(=O)N[C@@H](Cc1c[nH]cn1)C(=O)N1CCC[C@H]1C(N)=O`, the Concentration (ug min-1 kg-1) in the data set listed under Rattus norvegicus [14] was 60. The Control worked out at 91% with Rattus norvegicus [15]; 6% in the data set with Rattus norvegicus [16]; 61% with Rattus norvegicus [17]; 50% in the data set on Rattus norvegicus [18]; 78% in the data set with Rattus norvegicus [19]; 91% in the data set with Rattus norvegicus [20]. In addition, the Kb in the data set filed under Oryctolagus cuniculus was 23.4 nM.

Turning to `CC(C)[C@H](NC(=O)[C@H](CCCN=C(N)N)NC(=O)[C@@H](N)CC(=O)O)C(=O)N[C@@H](Cc1ccc(O)cc1)C(=O)N[C@H](C(=O)N[C@@H](Cc1c[nH]cn1)C(=O)N1CCC[C@H]1C(=O)O)C(C)C` (H-DRVYVHP-OH), in the data set filed under Canis familiaris, the Concentration was determined as 1 mM.
